Results: ChEMBL document CHEMBL3856201, “5,10b-Ethanophenanthridine amaryllidaceae alkaloids inspire the discovery of novel bicyclic ring systems with activity against drug resistant cancer cells” (2016)
Active and inactive are the calls of the source. No cut-off for these calls is given here.

How the values were obtained:
[1] = Antiproliferative activity against human HeLa cells after 48 hrs by MTT assay; type: functional
How it was run: (§1)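 HeLa cells were cultured in DMEM + 10% FBS and MCF-7 cells in RPMI + 10% FBS, both at 37 °C under 5% CO2. Compounds were diluted from DMSO stocks and applied for 48 h. Viability was read by MTT relative to DMSO control. The value is the concentration reducing viability by 50%, ±SD from two independent experiments of 4 replicates each.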

[2] = Antiproliferative activity against human MCF7 cells after 48 hrs by MTT assay; type: functional; conditions: MCF7, 48 h; how it was run: as §1
[3] = Antiproliferative activity against drug-sensitive human Hs683 cells after 48 to 96 hrs by MTT assay; type: functional; conditions: Hs 683
How it was run: (§2)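 MTT read-out. T98G and Hs683 cells were grown in DMEM with 10% FBS, glutamine, gentamicin and penicillin-streptomycin at 37 °C and 5% CO2. Compounds came from 100 or 50 mM DMSO stocks and were tested at 0.001–100 µM for 48–96 h. Controls were 0.1% DMSO (negative) and 1 µM phenyl arsine oxide (positive). The value is the mean concentration giving 50% viability loss; replicate number varied.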

[4] = Antiproliferative activity against drug-resistant human U373 cells after 48 to 96 hrs by MTT assay; type: functional, U-373MG ATCC; conditions: U373 MG
How it was run: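 Culture was RPMI with 10% heat-inactivated FBS plus glutamine and antibiotics for U373 cells. Compound exposure was 0.001–100 µM for 48–96 h, with 0.1% DMSO and 1 µM phenyl arsine oxide as controls. The MTT assay gave the average concentration cutting viability by 50%; replicate numbers varied.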

[5] = Antiproliferative activity against drug-resistant human U251 cells after 48 to 96 hrs by MTT assay; type: functional; conditions: U-251
How it was run: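 U251 cells were kept in 10% MEM with glutamine, gentamicin and penicillin-streptomycin at 37 °C and 5% CO2. After seeding they were grown 24–72 h and then given compounds at 0.001–100 µM (from 100 or 50 mM DMSO stocks) for 48–96 h. Viability was read by MTT. Vehicle control was 0.1% DMSO; 1 µM phenyl arsine oxide served as positive control. The result is the average 50%-viability-reducing concentration.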

[6] = Antiproliferative activity against drug-resistant human U87 cells after 48 to 96 hrs by MTT assay; type: functional, U-87MG ATCC; conditions: U-87 MG
How it was run: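 U87 cells grown in DMEM with glutamine, gentamicin and penicillin-streptomycin (37 °C, 95% humidity, 5% CO2) were seeded and then treated with 0.001–100 µM compound for 48–96 h. Readout was MTT. Controls were 0.1% DMSO and 1 µM phenyl arsine oxide. The value is the average concentration reducing viability 50%.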

[7] = Antiproliferative activity against drug-resistant human T98G cells after 48 to 96 hrs by MTT assay; type: functional; how it was run: as §2
[8] = Antiproliferative activity against drug-resistant human A549 cells after 48 to 96 hrs by MTT assay; type: functional
How it was run: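 A549 cells grown in RPMI with 10% heat-inactivated FBS, 4 mM glutamine and antibiotics at 37 °C under 5% CO2. Compounds came from 100 or 50 mM DMSO stocks and were tested at 0.001–100 µM for 48–96 h. Read-out was MTT. The value is the mean concentration giving 50% viability loss, with varied replicate numbers. Controls were 0.1% DMSO (negative) and 1 µM phenyl arsine oxide (positive).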

[9] = Antiproliferative activity against patient-derived TMZ-sensitive GBM 090909 cells after 48 to 96 hrs by MTT assay; type: functional; conditions: Homo sapiens
How it was run: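 Primary GBM neurosphere cultures came from resected patient tumour. Tissue was minced, dissociated with 100 U/mL collagenase in neurobasal medium for 30 min at 37 °C, filtered through 70 µm, spun at 200 × g for 5 min, and grown in ultra-low attachment wells in neurobasal medium with B27. Compounds were applied at 0.001–100 µM for 48–96 h. MTT gave the average 50%-viability concentration.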

[10] = Antiproliferative activity against patient-derived TMZ-resistant GBM 031810 cells over-expressing MGMT after 48 to 96 hrs by MTT assay; type: functional; conditions: Homo sapiens
[11] = Antiproliferative activity against patient-derived paclitaxel-sensitive NCI-H1993 cells after 48 to 96 hrs by MTT assay; type: functional; conditions: Homo sapiens
[12] = Antiproliferative activity against patient-derived paclitaxel-resistant NCI-H2073 cells after 48 to 96 hrs by MTT assay; type: functional; conditions: Homo sapiens
[13] = Antiproliferative activity against human MES-SA cells after 48 to 96 hrs by MTT assay; type: functional
How it was run: (§3)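 Parent MES-SA and MES-SA/Dx5 uterine sarcoma cells were grown in RPMI-1640 with 10% FBS. The Dx5 line was kept in 500 nM doxorubicin after stepwise selection from 100 nM in twofold steps, about 2 passages per step. MTT assay used 0.001–100 µM compound for 48–96 h, with 0.1% DMSO and 1 µM phenyl arsine oxide controls. The ratio is the Dx5 GI50 divided by the parent GI50.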

[14] = Antiproliferative activity against human MES-SA/Dx5 cells after 48 to 96 hrs by MTT assay; type: functional; how it was run: as §3
NCI-H1993 = experiment: Potentiation of paclitaxel-induced cytotoxicity against patient-derived paclitaxel-sensitive NCI-H1993 cells assessed as reduction in cell viability up to 100 uM after 96 hrs by Celltiter-Glo luminescent assay; type: functional, cell-based; conditions: Homo sapiens
How it was run: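 NCI-H1993 cells were seeded at 4×10^3 per well and grown 24 h. […] Viability was read by CellTiter-Glo luminescence. Predicted additivity was calculated by Bliss independence, Exy = Ex + Ey − ExEy.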

[15] = Inhibition of cap/HCV-mediated translation in mouse Krebs2 cell free extract expressing FF/HCV/Ren mRNA reporter transcript assessed as reduction in luciferase production at 50 uM relative to control; type: functional
How it was run: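 Krebs-2 translation extracts were programmed with bicistronic FF/HCV/Ren mRNA and incubated with compound at 50 µM or vehicle (0.5% DMSO). Firefly (cap) and Renilla (HCV IRES) luciferase activities were expressed relative to the DMSO control, from 2 independent translation reactions, as mean with error of the mean. Reference inhibitors were 1 µM hippuristanol and 10 µM anisomycin.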

Oryctolagus cuniculus = organism: Oryctolagus cuniculus; experiment: Inhibition of cap/HCV-mediated translation in rabbit reticulocyte lysate expressing FF/HCV/Ren mRNA reporter transcript assessed as reduction in luciferase production at 50 uM after 1 hr relative to control; type: functional
How it was run: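 Rabbit reticulocyte lysate was programmed with bicistronic FF/HCV/Ren mRNA and incubated with compound (50 µM) or 0.5% DMSO vehicle. Firefly and Renilla luciferase activities were expressed relative to the DMSO control. Two independent translation reactions, reported with error of the mean.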

HeLa S3 [16] = experiment: Inhibition of translation in human HeLaS3 assessed as increase in eIF2alpha phosphorylation at 50 uM after 1 hr by Western blot analysis; type: functional
How it was run: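 HeLa S3 cells were exposed to 50 µM compound for 1 h. Extracts were resolved by SDS-PAGE and transferred to PVDF. Western blots were probed for phospho-eIF2α, pan-eIF2α and eEF2.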

HeLa S3 [17] = experiment: Inhibition of translation in human HeLaS3 assessed as induction of dis-aggregation of polysomes at 50 uM after 1 hr by UV-based […] method; type: functional
How it was run: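 HeLa S3 cells were exposed to 50 µM compound for 1 h, then analysed by polysome profiling against a DMSO-treated control profile.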

Compound `O=C1C=C[C@]23CC[N@](Cc4c2sc2ccccc42)[C@H]3C1` has a GI50 [1] of 8 µM, a GI50 [2] of 5 µM and a GI50 [3] of 3 µM. For the same compound, the GI50 [4] was 2 µM, the GI50 [5] was 1 µM and the GI50 [6] was 2 µM. The GI50 [7] was 7 µM, the GI50 [8] was 9 µM and the GI50 [9] was 5 µM. It also gave a GI50 [10] of 1 µM, a GI50 [11] of 3 µM and a GI50 [12] of 11 µM. The GI50 [13] was 5 µM, the GI50 [14] was 7 µM and the Activity (NCI-H1993) was “Active”. For the same compound, the inhibition at 50 µM [15] was 25%, the inhibition (Oryctolagus cuniculus) was 25% and the inhibition (HeLa S3 [16]) was “Active”. For the same compound, the inhibition (HeLa S3 [17]) was “Active”.
